Screens as filed in PubChem.
INS promoter inh – TRM-6 insulin promoter activity inhibition. TRM-6 cells (human fetal islet line), insulin promoter-eGFP reporter, imaging; reporter expression induced with tamoxifen. inhibition, % at 2 µM. actives 0.9% (n = 130,000). AID 1273;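 active means inhibition above the mean plus 3 SD, with well images judged a real hit on visual review, cut at about 60% in these data, passing the limit was not always enough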
Yeast lifespan up – yeast lifespan extension | S. cerevisiae growth with nicotinamide, OD615; deaD strain in restrictive glucose medium | inhibition of the nicotinamide effect, % at 10 µM | actives 0.68% (n = 130,000) | AID 775;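 active means inhibition above a set limit, placed 3 SD over the median of all compounds, cut at about 26% in these data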;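 further: 0% = nicotinamide-treated wells and 100% = cells grown without nicotinamide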
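Test system: DeaD-strain S. cerevisiae / Buffer or medium: restrictive glucose medium / Also added: nicotinamide 1.5 mM / Doses: one concentration, 10 µM, DMSO 0.25% / Schedule: 48 h at 30 °C / Signal: OD615 measurement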
Yeast growth inh – chemicals that inhibit yeast BB579 growth in restrictive medium (lifespan-shortening candidates). S. cerevisiae BB579 growth, OD615, 48 h. inhibition, % at 10 µM. actives 0.51% (n = 140,000). AID 804;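 active means inhibition above a set limit, 3 SD over the mean compound inhibition, cut at about 44% in these data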
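System: DeaD yeast strain BB579; buffer or medium: CSMM-D dextrose restrictive medium; technique: OD at 615 nm; schedule: 4 h cell preincubation, 48 h compound exposure, 30 °C humidified; doses: single 10 µM dose; controls: amphotericin B 10 µg/mL, positive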
RAM inhibit – blocks the yeast RAM network; S. cerevisiae dse1pr::URA3 reporter, 5-FOA growth OD615, 2 d; analog-sensitive cbk1-as2 kinase mutant strain; inhibition, % at 50 µM; actives 1.8% (n = 190,000); AID 868;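 active means inhibition above a set limit, 3 SD over mean compound inhibition, cut at about 8.4% in these data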;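 further: 0% = DMSO-only wells with no growth and 100% = 10 µM 1-NA-PP1 full growth; inhibition rescues growth on 5-FOA so higher OD means more RAM inhibition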
Insulin prom up – MIN6 insulin promoter up-regulation | MIN6 insulin promoter-GFP reporter, high-content imaging; stronger effect = higher value | z-score at 5 µM | actives 0.3% (n = 190,000);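 active means z-score above 3 at 5 µM with at least 500 cells counted in the well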
RAM efflux-def – restores 5-FOA growth of efflux-deficient yeast | shares compounds with RAM inhibit | S. cerevisiae efflux-deficient reporter strain, 5-FOA growth OD615, 2 days | max inhibition, % | 1,200 tested, under 10 active; call rule not given here;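 further: plate controls were vehicle for no effect and reference inhibitor for full effect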
Active calls of the source: *; . = not tested or not shown. Hits are enriched below; roughly 3% of the tested compounds scored in any of these assays.

SMILES	INS promoter inh	Yeast lifespan up	Yeast growth inh	RAM inhibit	Insulin prom up	RAM efflux-def
CCOc1ccc2nc(SCC(=O)N3c4ccccc4Sc4ccccc43)c(C#N)cc2c1	-163	2	-19	5	0.73	.
CCN(CC)c1ccc(NC(=S)NC(=O)c2cccs2)cc1	.	.	.	0	-0.44	.
OCCCNC(=S)Nc1ccc(Br)cc1Cl	.	.	.	.	-0.43	.
COc1cc(OC)cc(-c2nnc(SCc3cccc(C(=O)O)c3)o2)c1	-17	-8	-17	14*	.	3
CN(C(=S)Nc1ccc(Oc2ccccc2)cc1)c1ccc(O)cc1	38	-1	-17	14*	0.67	1
CN(C)S(=O)(=O)c1cc(NC(=O)COC(=O)Cc2ccc(Br)cc2)ccc1Cl	0	4	-38	12*	0.31	1
C=CCc1c(C)nc2ccc(C(=O)OCC)cc2c1Cl	.	.	.	5	0.13	.
CCOCCOC(=O)C(C)Oc1ccc(Oc2nc(Cl)ccc2Cl)cc1 (stereo not given)	41	.	.	13*	0.78	2
Cc1ccc2nc(NC(=O)C3CCCN(S(=O)(=O)c4cccc5nonc45)C3)sc2c1 (stereo not given)	.	.	.	.	0.77	.
Cc1ccc(/C=C/C(=O)Nc2ccc(Oc3ccccc3)cc2)o1	45	-1	-22	13*	-0.09	4
Fc1ccc(-c2cnc3n2CCCCC3)cc1	.	.	.	1	0.34	.
CC(=O)c1ccc(NC(=S)NCCCN2CCOCC2)cc1	.	.	.	1	-0.33	.
COc1ccc(/C=N/OCC(=O)NC(c2ccccc2)c2ccccc2)c(OC)c1	13	3	-18	12*	0.06	3
Cc1ccc(N/N=C/c2c(C)c(C#N)c(=O)n(C)c2O)cc1C	.	.	.	13*	0.33	2
CCOC(=O)CC(=O)CSc1nc(N)c(C#N)c(-c2ccc(Cl)cc2)c1C#N	.	2	-20	13*	0.56	3
Cc1cc(C)cc(-c2nnc(SCC(=O)c3ccc4c(c3)OCCO4)o2)c1	67	.	-19	5	.	.
Cn1ccnc1C1CCCCN1C(=O)c1cc(COc2ccc(F)cc2F)on1 (stereo not given)	.	.	.	.	0.18	.
O=C1NC(c2ccccc2)=C(c2nc3ccccc3s2)C(c2ccc(F)cc2)N1 (stereo not given)	8	15	-11	6	0.93	.
Cc1ccccc1N1C(=O)CC1(C#N)c1ccc(OCc2ccccc2)cc1 (stereo not given)	-10	4	-25	11*	-0.11	4
CC(=O)Nc1ccc(S(=O)(=O)Nc2nc3ccccc3nc2-n2ccc(=NC(=O)c3ccc(F)cc3)cc2)cc1	.	.	.	12*	1	2
COc1ccc(/C=N/NC(=O)CSc2ccccn2)cc1OC	.	.	.	.	-0.36	.
CC(C)CCN1CCN(Cc2ccc(N3CCNC3=O)cc2)CC1CCO (stereo not given)	.	.	.	2	0.57	.
COc1ccccc1/C=C/C(=O)c1ccc(Cl)cc1	.	-6	-39	0	2.3	.
Cc1ccc(C)c(NC(=O)c2sc(Cl)nc2-c2ccccc2)c1	-52	-11	-49	15*	-0.67	1
O=C(COc1cccc(F)c1)N1c2ccccc2Sc2ccccc21	79*	6	-73	15*	-1.4	4
SMILES	INS promoter inh	Yeast lifespan up	Yeast growth inh	RAM inhibit	Insulin prom up	RAM efflux-def
CCOC(=O)c1ccc(Nc2nnc(C)c3ccccc23)cc1	.	.	.	.	-0.34	.
O=C(NCc1ccc(F)cc1)c1ccc(S(=O)(=O)Nc2cccc(C(F)(F)F)c2)cc1	-34	4	-22	13*	0.21	2
Cc1cccc2[nH]c3c(N4CC=C(c5ccc(F)cc5)CC4)ncnc3c12	.	.	.	.	-2.5	.
CCCCn1nc(C(=O)Nc2cc(S(=O)(=O)N(C)C)ccc2C)c2ccccc2c1=O	.	.	.	.	-0.05	.
Cc1cnn(-c2nc(-c3ccccc3)cc(-c3ccccc3)n2)c1	.	.	.	14*	-0.55	1
O=C(COC(=O)c1cc(-c2ccc(Cl)s2)nc2ccccc12)NCc1ccco1	23	1	-28	12*	0.18	4
COc1ccc(-c2noc(CSc3nnc(CCc4ccccc4)n3-c3ccccc3)n2)cc1OC	-68	-1	-56	2	.	.
CC/C(=N/Nc1ccccc1)c1cnnc(-c2ccccc2)n1	-248	.	-39	5	0.53	.
CCc1ccccc1N1CCN(S(=O)(=O)c2cc(OC)ccc2OC)CC1	-1	-5	-43	13*	1.5	2
CCc1ccccc1NC(=O)/C(C#N)=C/c1ccc(Sc2ccccc2)o1	-15	2	-30	16*	0.17	2
COc1cccc(N/C(SCc2ccccc2Cl)=C(/C#N)C(=O)NCc2cccs2)c1	.	7	-38	16*	-0.58	3
Cc1ccc2c(c1)nnn2C1CCN(C(=O)NCc2ccccc2)CC1	25	.	.	2	0.12	.
CCN(CC)S(=O)(=O)c1ccc(NC(=O)CCC2CCCCC2)cc1	8	-5	-74	12*	0.84	5
Cn1nc(C(F)(F)F)c(/C=N/OC(=O)c2ccccc2)c1SCc1ccc(Cl)cc1	-100	-4	-42	12*	-0.49	4
N#Cc1nc(COc2cccc(Cl)c2)oc1N1CCN(c2ccccc2)CC1	24	1	-40	16*	-0.19	3
CC(c1ccccc1)N(CC(=O)NC1CCCCC1)S(=O)(=O)c1cccc(C(F)(F)F)c1 (stereo not given)	0	6	-9	8	-0.5	.
O=C(NC(=S)Nc1ccc(Oc2ccccc2)cc1)c1ccc(Cl)cc1	30	-4	-41	12*	.	2
CC(C)OP(=O)(c1ccc(N(C)C)cc1)C(O)c1cccnc1 (stereo not given)	.	.	.	.	0.94	.
CCOC(=O)c1cccc(NC(=O)CSc2nnc(COc3ccccc3)n2CC)c1	.	-6	-33	14*	0	3
Cc1cc(NC(=O)C2CC(=O)N(c3ccccc3)C2)no1 (stereo not given)	.	-9	8	0	-0.12	.
CCC(Oc1ccc2c(=O)c(-c3ccccc3OC)coc2c1)C(=O)OCc1ccccc1 (stereo not given)	30	4	-29	22*	0.22	2
Fc1ccc(C2CC(c3cccs3)=NN2C(=S)Nc2ccccc2)cc1 (stereo not given)	.	3	-18	5	-0.58	.
C=CCn1c(SCc2csc(C)n2)nc2sc3c(c2c1=O)CCCCC3	34	-13	-39	17*	-0.42	3
COc1ccc(NC(=O)CSc2nc(C)c3c(c2C#N)CCCC3)cc1	-15	-15	-29	4	-0.06	.
CCN(CC)c1ccc(NC(=O)c2nc3nc(C)cc(C(F)F)n3n2)cc1	.	-13	14	0	-1.3	.
O=C(CCN1CCCCC1)c1ccccc1	14	-7	-11	2	0.95	.
O=S(=O)(c1ccccc1)N1CCN=C1SCc1ccc(Cl)c(Cl)c1	.	-1	-58	12*	-1.2	2
COc1cccc(/C=C2\SC(=S)N(C(Cc3ccccc3)C(=O)O)C2=O)c1 (stereo not given)	.	.	.	12*	0.08	1
Cc1ccc(Oc2ccc(NC(=O)CCC(=O)OCC(=O)c3cccs3)cc2)cc1C	8	-5	-46	13*	0.37	3
